PLK1 PBD inh – inhibitors of human Plk1 polo box domain binding; P53350; inhibition, %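 (tested at about 20 µM)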; hit rate 0.13% among 97,000; Plk1 PBD phosphopeptide binding, fluorescence polarization; in the data active = inhibition above about 34%, passing the limit was not always enough
PTK2B oligo ant – antagonists of human Pyk2 oligomerization; Q14289; Q293 cells, Pyk2 FERM NanoBiT luminescence; active compounds read low; z-score (the deposit names both 25 µM and 10 µM); hit rate 0.83% among 99,000; AID 1347419;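 active = Z-score of -3 or lower, scaled per plate to the spread of control and sample wells; inactive = z-score above -3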;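 also: negative z-score means lost luminescence so less FERM oligomerization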
FAK blocker – FAK (human) kinase inhibition. Q05397. biochemical FAK kinase activity assay. inhibition, %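 (tested at 7 µM)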. hit rate 0.84% among 97,000. AID 727; in the data active = inhibition above about 19%;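 also: 0% = DMSO and 100% = reference compound high control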
Target sequence (Q05397 whole entry, looked up): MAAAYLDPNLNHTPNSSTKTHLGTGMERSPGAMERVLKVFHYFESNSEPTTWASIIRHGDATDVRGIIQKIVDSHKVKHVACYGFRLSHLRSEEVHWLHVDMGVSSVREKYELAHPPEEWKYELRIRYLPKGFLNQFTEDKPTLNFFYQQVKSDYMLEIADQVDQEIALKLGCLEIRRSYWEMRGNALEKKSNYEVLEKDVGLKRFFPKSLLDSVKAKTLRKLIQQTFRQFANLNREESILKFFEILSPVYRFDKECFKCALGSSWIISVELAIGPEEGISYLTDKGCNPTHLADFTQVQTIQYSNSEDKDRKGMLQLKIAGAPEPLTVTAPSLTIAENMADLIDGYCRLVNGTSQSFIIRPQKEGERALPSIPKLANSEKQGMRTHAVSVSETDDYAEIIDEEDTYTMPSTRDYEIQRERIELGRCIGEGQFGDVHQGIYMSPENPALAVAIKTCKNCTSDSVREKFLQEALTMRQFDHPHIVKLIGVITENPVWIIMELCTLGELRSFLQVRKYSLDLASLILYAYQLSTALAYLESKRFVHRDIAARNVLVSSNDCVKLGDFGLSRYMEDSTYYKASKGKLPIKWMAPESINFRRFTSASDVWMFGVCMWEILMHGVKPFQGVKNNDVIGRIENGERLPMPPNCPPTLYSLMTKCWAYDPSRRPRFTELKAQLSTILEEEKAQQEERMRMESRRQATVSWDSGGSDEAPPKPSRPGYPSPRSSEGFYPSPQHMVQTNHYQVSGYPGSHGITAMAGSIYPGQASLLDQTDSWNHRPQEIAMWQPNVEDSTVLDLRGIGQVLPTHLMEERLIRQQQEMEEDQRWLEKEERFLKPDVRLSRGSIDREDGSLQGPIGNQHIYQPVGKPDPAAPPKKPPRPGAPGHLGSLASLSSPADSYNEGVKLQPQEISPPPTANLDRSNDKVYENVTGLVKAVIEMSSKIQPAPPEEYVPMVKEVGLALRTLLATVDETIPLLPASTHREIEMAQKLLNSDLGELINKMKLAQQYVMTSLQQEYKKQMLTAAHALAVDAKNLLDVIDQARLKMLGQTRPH
PLK1 inh – blocks human PLK1 kinase activity; P53350; recombinant PLK1 kinase, TR-FRET peptide phosphorylation; hit rate 0.53% among 97,000; inhibition, % at 10 µM;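 active = inhibition of 50% or more in the single-concentration screen; inactive = inhibition below 50%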;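 also: 0% = DMSO max control and 100% = H-89 dihydrochloride min control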
HIV Rev-RRE inh – HIV Rev-RRE protein-RNA interaction inhibition; P05866; Rev peptide-RRE RNA binding, FRET; AID 704; inhibition, % at 8 µM; hit rate 0.79% among 97,000;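 active = inhibition above the screen-wide mean plus 3 SD, cut at about 35% in these data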;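 also: 0% = median DMSO wells and 100% = median Neomycin B control wells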
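Test system – labelled RRE RNA duplex and labelled Rev peptide · Signal – fluorescein-to-Cy5 FRET, 480 nm excitation · Evaluation – % inhibition of FRET ratio versus controls · Benchmarks – DMSO low control, neomycin B high control · Incubation – 5 min RNA-compound premix plus 15 min binding step, 25 °C · Medium – HEPES pH 7.5 salt buffer with EDTA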
Cav32 inh – human Cav3.2 channel inhibition, primary screen; O95180; Cav3.2-expressing cells, Fluo-4 calcium fluorescence FDSS; active compounds read low; B-score at 10 µM; hit rate 4% among 100,000; AID 449739;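 active = single-dose well whose peak fluorescence ratio is a statistical outlier from its plate by either plate-standardised score or position-corrected B-score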
* marks the source's active call; other numbers are inactive results; . = not tested or not shown. Compounds with a hit are over-represented: about 5.8% of the library has one in this group of screens.

SMILES	PLK1 PBD inh	PTK2B oligo ant	FAK blocker	PLK1 inh	HIV Rev-RRE inh	Cav32 inh
C=CCn1c(SCc2nc3ccccc3nc2C)nnc1-c1ccoc1C	-2	-0.51	1	2	7	-0.5
O=[N+]([O-])c1ccc(C2CCCC/C2=N/OCc2ccc(F)cc2)c([N+](=O)[O-])c1 (stereo unspecified)	-7	-0.02	2	2	13	-5.4*
CC(C)c1ccc2c(c1)C1Cc3ccccc3C1N2 (stereo unspecified)	.	-1.1	.	.	.	.
C=CCC(C#Cc1ccc(C)cc1)N(CC)CC (stereo unspecified)	-34	0.92	1	-8	9	0.31
CCN(CC)S(=O)(=O)c1ccc2c3c(cccc13)C(=O)N2	.	.	.	.	.	0.56
O=C(COc1ccc(Br)cc1)N1CCC(c2ccccc2)C1 (stereo unspecified)	3	1.1	13	-10	10	-4.1*
O=c1nc(-c2ccccc2)c2cc(Cl)ccc2[nH]1	-9	-0.08	-4	-16	2	.
CCCC(=O)N1CCN(c2ccc([N+](=O)[O-])c(NC(C)c3ccccc3)c2)CC1 (stereo unspecified)	-5	-2.7	6	-10	9	-6.3*
COc1cc(OC)cc(-c2nnc(SCC(=O)N3CCCc4ccccc43)o2)c1	3	-1.6	-1	-16	9	-4.3*
CCn1c(SC(C)C)nnc1-c1c[nH]c2ccccc12	-9	.	-4	65*	0	-0.25
O=C(c1ccc2ccccc2c1)N1CCN(c2ccc([N+](=O)[O-])c(N3CCOCC3)c2)CC1	-14	-0.24	-2	-3	-1	-0.35
Cc1cc(C)nc(N(C#N)CCOc2ccc(Cl)cc2)n1	-2	-4.2*	-1	-11	6	-1.3
CCOc1ccc(-c2nc(CSCC(=O)N3CCN(c4cccc(OC)c4)CC3)c(C)o2)cc1	-5	.	3	64*	-2	-2.5
Cc1cc(/C=C(\C#N)c2nc3ccccc3[nH]2)c(C)n1C	.	-1	.	.	.	.
O=C(Cc1ccccc1)NC(NCCc1ccccc1)C(Cl)(Cl)Cl (stereo unspecified)	-7	-0.53	0	-2	10	-10*
Cc1ccc(C)c(S(=O)(=O)NCc2ccc(C(=O)N3CCC(Cc4ccccc4)CC3)cc2)c1	-33	-1.1	0	-2	0	-3.9*
CS(=O)(=O)N(Cc1ccccc1)c1ccc(C(=O)N2CCc3ccccc3C2)cc1	-18	-0.71	2	-4	5	-1.3
CCOC(=O)c1c(C)[nH]c(C)c1C(=O)Cn1nnc(-c2ccccc2C)n1	-21	-1.8	-1	-2	13	-10*
COCCN1C(=O)N[C@@H](c2ccc(Br)cc2)C(C(C)=O)=C1C	.	.	.	.	.	-1
O=C(N/N=C/c1ccc([N+](=O)[O-])s1)c1cccc(Br)c1	24	-0.18	21*	-19	-9	-0.24
Clc1ccc(OCc2nnc(SCc3nnc(-c4ccccc4)o3)o2)c(Cl)c1	-22	-0.8	1	-7	2	-6.1*
CCCCC(=O)NC1=NC(=O)C(C)(C)S1	-16	-0.41	-8	1	-4	-2
Cc1cccc(N(CC(=O)NCCSCc2ccco2)S(=O)(=O)c2ccccc2)c1	1	0.26	-3	-2	3	-4.1*
CC(C)CC(COCc1cccc(Cl)c1)N1CCN(C(=O)c2ccc(C(F)(F)F)cc2)CCC1=O (stereo unspecified)	.	.	.	.	.	-0.65
CCCCCCOC(=O)C(C#N)c1nc2ccccc2nc1N1CCN(C)CC1 (stereo unspecified)	-6	-1.3	5	1	24	-0.67
SMILES	PLK1 PBD inh	PTK2B oligo ant	FAK blocker	PLK1 inh	HIV Rev-RRE inh	Cav32 inh
CCn1c(=O)c(C(=O)Nn2c(C)nc3ccccc3c2=O)c(O)c2ccccc21	.	-1.2	.	.	.	-6.1*
CS(=O)(=O)N(CC(=O)Nc1cc(Cl)ccc1Cl)c1ccccc1Cl	-20	-0.94	0	-11	11	-4.7*
Cc1cccc(C)c1NC(=O)c1ccc(-c2ccc(Cl)cc2Cl)o1	-18	-1.4	0	3	15	-4.8*
O=C(O)CC1C(=O)NCCN1CCCc1ccccc1 (stereo unspecified)	12	.	-2	-26	0	-0.17
CC(C)(C)OC(=O)NNC(=O)c1ccc(Cl)cc1	6	0.94	-5	-2	7	0.84
Cc1n[nH]c(C)c1N1C(=O)c2cccc3c(Br)ccc(c23)C1=O	-3	1.3	1	-12	3	-3.5
O=C(c1ccccc1)N1CC(COc2ccccc2)OC(c2ccco2)O1 (stereo unspecified)	8	0.17	0	-3	4	-4*
CCOC(=O)/C(C#N)=C/c1ccc(-c2ccsc2C(=O)OC)o1	16	0.99	-4	-13	21	-7*
Cc1ccc(CSc2nc3c(c(N(C)C)n2)CCCC3)cc1	-6	0.28	3	-8	9	-1.7
CCN1CCN(CCNC(=O)C2CCN(Cc3nc(-c4ccc(Cl)cc4)oc3C)CC2)CC1	-20	.	0	65*	3	.
Cc1onc(-c2ccccc2Cl)c1C(=O)N(Cc1nc(-c2ccccc2)no1)C1CCCCC1	-1	-2.9	-1	-5	6	-3.5
O=C(CSc1nnc(-c2cccs2)n1-c1cccc(Cl)c1)c1cccc2c1OCCO2	13	-3.1*	-3	-25	7	-0.39
COc1cc(/C=N\Nc2nc3ccccc3[nH]2)cc(OC)c1OC	42	0.12	10	-10	6	-1.9
Cc1cccc(-c2noc(CN(C(=O)c3ccc(Br)o3)C(C)C)n2)c1	-6	-0.94	-1	-18	11	-4.7*
CN1CCCN(C2C3CC4CC(C3)CC2C4)CC1 (stereo unspecified)	-3	0.41	-6	-10	-1	.
CC(O)c1c(OCc2ccccc2)ncnc1OCc1ccccc1 (stereo unspecified)	22	0.74	-8	-9	5	-5.1*
CCOC(=O)c1cc2occc2n1CC(=O)N1CCCc2ccccc21	-8	-0.95	7	-2	9	-0.26
O=C1c2[nH]nc(-c3ccccc3O)c2C(c2ccccc2F)N1Cc1ccco1 (stereo unspecified)	-24	-3.4*	11	-7	12	-3.9
Cc1cc(C(F)(F)F)c(C#N)c(Sc2ccccc2)n1	-24	0.29	-6	-4	13	-0.57
CCOC(=O)Cc1csc(NC(=O)c2ccc(Br)o2)n1	23	0.27	1	3	0	0.34
COCCn1nnnc1C(c1ccc(OC)cc1OC)N1CCN(c2ccccc2)CC1 (stereo unspecified)	8	-4.1*	-2	-13	6	.
Cc1ccccc1NS(=O)(=O)c1cc(C(=O)Nc2cccc(N(C)S(C)(=O)=O)c2)ccc1C	7	-3*	2	-2	12	-3
CCOC(=O)c1ccccc1NC1c2ccccc2C(=O)N1C1CCN(C(=O)OCC)CC1 (stereo unspecified)	20	.	-3	-8	-4	-5.8*

Bioassay records: PubChem BioAssay, several laboratories
